This is an account of results in ChEMBL document CHEMBL1158600, “Phenanthrenes from Dendrobium nobile and their inhibition of the LPS-induced production of nitric oxide in macrophage RAW 264.7 cells” (Bioorg Med Chem Lett, 2010).

Molecules are shown by their SMILES.

For the test, the system named is RAW264.7. The experiment in a line: Antiinflammatory activity in mouse RAW264.7 cells assessed as inhibition of LPS-induced NO production. The format is functional, cell-based. An outline of the steps: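 RAW 264.7 cells seeded at 2 × 10^5 cells/mL, stimulated with 1 µg/mL LPS with or without test compound, 37 °C for 24 h. Nitrite in cell-free supernatant measured by Griess reagent (sulfanilamide in phosphoric acid plus N-(1-naphthyl)ethylenediamine), absorbance at 550 nm against sodium nitrite standard curve. IC50 for 50% NO inhibition; triplicate, mean ± SD. Viability checked by CCK assay.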
With `COc1cc(O)cc(CCc2ccc(O)c(OC)c2)c1` [GIGANTOL], the IC50 is over 50 µM.

Regarding `COc1cc(CCc2cc(OC)c(O)c(OC)c2)ccc1O` [MOSCATILIN], the concentration for half-maximal inhibition (IC50) worked out at 27.6 µM.

As to `COc1cc2c(c(O)c1OC)-c1ccc(O)cc1CC2` [EPHEMERANTHOL A], the concentration for half-maximal inhibition (IC50) is 12 µM.

With `N=C(N)NN` [PIMAGEDINE], the half-inhibitory concentration (IC50) amounted to 17.5 µM.

For the molecule `COc1c(O)cc2ccc3c(OC)ccc(O)c3c2c1OC`, the IC50 was 20.4 µM.

As to `COc1cc2c(c(OC)c1O)-c1ccc(O)cc1CC2` [FLAVANTHRIDIN], the IC50 worked out at 34.1 µM.

On to `COc1cc(O)cc(CCc2ccc(OC)c(OC)c2)c1`, for which the IC50 was over 50 µM.

As for `COc1c(O)c(O)cc2ccc3cccc(O)c3c12` [FIMBRIOL B], the IC50 turned out to be 28.9 µM.

Turning to `COc1c(O)c(O)cc2c1-c1c(O)cccc1CC2` [EPHENERANTHOL C], the IC50 is 17.6 µM.

Take `COc1cc2ccc3cc(O)ccc3c2c(OC)c1O`: the IC50 turned out to be 35.7 µM.

In the case of `COc1cc(O)cc2c1-c1c(O)cccc1CC2` [HIRCINOL], the IC50 was 26.4 µM.

`COc1cc(O)c2c(c1)CCc1cc(O)ccc1-2` [LUSIANTHRIDIN]: the IC50 amounted to 9.6 µM.

In the case of `COc1c(O)cc2c(c1OC)-c1ccc(O)cc1CC2` [ERIANTHRIDIN], the IC50 is 19.5 µM.

In general, IC50 refers to the concentration that gives 50% inhibition.
